In ChEMBL document CHEMBL1125096, “Synthesis and antitumor activity of 9-[(carbamoyloxy)alkyl]anthracyclines: a novel class of anthracycline derivatives” (1990):

Columns and labels:
Assay type in all cases: functional, Mus musculus
L1210 (1565) [1] = test: Antitumor activity against L-1210 leukemia cell line in BDF1 mice after injecting 2 mg/kg intraperitoneal dose
Outline: (§1)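 Female BDF1 mice, five per dose group, inoculated ip with 10^5 viable L-1210 ascites cells. Dosing started the same day: ip, daily, five times a week for 4 weeks or until death. Vehicle was aqueous solution, or propylene glycol suspension if insoluble. Efficacy is expressed as T/C, the ratio of mean survival time of treated to untreated control mice. Survivors at 4 weeks counted as long-term.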

L1210 (1565) [2] = test: Antitumor activity against L-1210 leukemia cell line in BDF1 mice after injecting 0.05 mg/kg intraperitoneal dose; outline: as §1
L1210 (1565) [3] = test: Antitumor activity against L-1210 leukemia cell line in BDF1 mice after injecting 16 mg/kg intraperitoneal dose; outline: as §1
L1210 (1565) [4] = test: Antitumor activity against L-1210 leukemia cell line in BDF1 mice after injecting 0.125 mg/kg intraperitoneal dose; outline: as §1
L1210 (1565) [5] = test: Antitumor activity against L-1210 leukemia cell line in BDF1 mice after injecting 1 mg/kg intraperitoneal dose; outline: as §1
L1210 (1565) [6] = test: Antitumor activity against L-1210 leukemia cell line in BDF1 mice after injecting 0.5 mg/kg intraperitoneal dose; outline: as §1
L1210 (1565) [7] = test: Antitumor activity against L-1210 leukemia cell line in BDF1 mice after injecting 4 mg/kg intraperitoneal dose; outline: as §1
L1210 (1565) [8] = test: Antitumor activity against L-1210 leukemia cell line in BDF1 mice after injecting 0.25 mg/kg intraperitoneal dose; outline: as §1

## CO[C@H]1[C@H](N)C[C@H](O[C@H]2C[C@](O)(COC(=O)Nc3ccccc3)Cc3c(O)c4c(c(O)c32)C(=O)c2ccccc2C4=O)O[C@H]1C.Cl (stereo in doubt; 19)
L1210 (1565) [1]; 2 mg/kg
  T/C: 230%

## CC(=O)[C@]1(O)Cc2c(O)c3c(c(O)c2[C@@H](O[C@H]2C[C@@H](N)[C@H](O)[C@H](C)O2)C1)C(=O)c1ccccc1C3=O.Cl
L1210 (1565) [2]
  T/C: 230%

## CC1OC(O[C@H]2C[C@](O)(COC(=O)Nc3ccccc3)Cc3c(O)c4c(c(O)c32)C(=O)c2ccccc2C4=O)CC(N)C1OCc1ccccc1.Cl (some centres undefined)
L1210 (1565) [3]
  T/C: 470%

## CC1OC(O[C@H]2C[C@](O)(COC(=O)Nc3ccc(Cl)cc3)Cc3c(O)c4c(c(O)c32)C(=O)c2ccccc2C4=O)CC(N)C1O.Cl (some centres undefined)
L1210 (1565) [1]
  T/C: 370%

## COc1cccc2c1C(=O)c1c(O)c3c(c(O)c1C2=O)C[C@@](O)(C(=O)CO)C[C@@H]3O[C@H]1C[C@H](N)[C@H](O)[C@H](C)O1.Cl [DOXORUBICIN HYDROCHLORIDE]
L1210 (1565) [1]
  T/C: 330%

## C[C@@H]1OC(O[C@H]2C[C@](O)([C@H](C)OC(=O)Nc3ccccc3)Cc3c(O)c4c(c(O)c32)C(=O)c2ccccc2C4=O)C[C@H](N)[C@H]1O.Cl (some centres undefined)
L1210 (1565) [4]
  T/C: 400%

## CC1OC(O[C@H]2C[C@](O)([C@@H](C)OC(=O)Nc3ccccc3)Cc3c(O)c4c(c(O)c32)C(=O)c2ccccc2C4=O)CC(N)C1O.Cl (some centres undefined)
L1210 (1565) [5]
  T/C: 280%

## COc1cccc2c1C(=O)c1c(O)c3c(c(O)c1C2=O)C[C@@](O)(C(C)=O)C[C@@H]3O[C@H]1C[C@H](N)[C@H](O)[C@H](C)O1.Cl [DAUNORUBICIN HYDROCHLORIDE]
L1210 (1565) [6]
  T/C: 290%

## C[C@@H]1O[C@@H](O[C@H]2C[C@](O)(COC(=O)Nc3ccccc3)Cc3c(O)c4c(c(O)c32)C(=O)c2ccccc2C4=O)C[C@@H](N)[C@@H]1O.Cl (stereo in doubt; 8a)
L1210 (1565) [1]; 2 mg/kg
  T/C: 380%

## COc1ccc(NC(=O)OC[C@]2(O)Cc3c(O)c4c(c(O)c3[C@@H](OC3CC(N)C(O)C(C)O3)C2)C(=O)c2ccccc2C4=O)cc1.Cl (some centres undefined)
L1210 (1565) [1]
  T/C: 230%

## CC1OC(O[C@H]2C[C@](O)(COC(=O)Nc3ccc([N+](=O)[O-])cc3)Cc3c(O)c4c(c(O)c32)C(=O)c2ccccc2C4=O)CC(N)C1O.Cl (some centres undefined)
L1210 (1565) [7]
  T/C: 210%

## C[C@H]1C[C@H](N)C[C@H](O[C@H]2C[C@](O)(COC(=O)Nc3ccccc3)Cc3c(O)c4c(c(O)c32)C(=O)c2ccccc2C4=O)O1.Cl
L1210 (1565) [1]
  T/C: 500%

## CNC(=O)OC[C@]1(O)Cc2c(O)c3c(c(O)c2[C@@H](OC2CC(N)C(O)C(C)O2)C1)C(=O)c1ccccc1C3=O.Cl (some centres undefined)
L1210 (1565) [7]
  T/C: 280%

## C[C@@H]1OC(O[C@H]2C[C@](O)([C@@H](C)OC(=O)Nc3ccccc3)Cc3c(O)c4c(c(O)c32)C(=O)c2ccccc2C4=O)C[C@H](N)[C@@H]1O.Cl (some centres undefined)
L1210 (1565) [8]
  T/C: 420%
